# SENP8 block-1 = SENP8 protease inhibitors, primary screen, biochemical, luminescence. AID 2540, 2010. Sentrin-specific protease 8 (Homo sapiens), Q96LD8. inhibition, % at 10 µM. actives 1.2% (n = 330,000). purified SENP8, Z-RLRGG-aminoluciferin cleavage; in the data active = inhibition above about 50%
# Target sequence (Q96LD8 whole entry, looked up): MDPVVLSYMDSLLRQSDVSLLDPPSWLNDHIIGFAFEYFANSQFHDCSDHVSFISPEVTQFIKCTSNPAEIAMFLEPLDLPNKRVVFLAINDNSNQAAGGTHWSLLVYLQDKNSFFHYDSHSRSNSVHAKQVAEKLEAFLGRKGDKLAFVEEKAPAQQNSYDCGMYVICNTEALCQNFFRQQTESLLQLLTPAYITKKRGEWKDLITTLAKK
# UCH37 DUB inh = inhibitors of human UCH37 deubiquitinase, primary screen, biochemical, Ub-AMC cleavage, fluorescence. Ubiquitin carboxyl-terminal hydrolase isozyme L5 (Homo sapiens), Q9Y5K5. purified proteasome/UCH37. inhibition, % (no concentration beside the values). actives 0.33% (n = 330,000). AID 588478, 2011;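 active = mean inhibition over replicate wells above about 20%, limit read from the data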;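 also: 0% = compound-free wells with enzyme and 100% = wells lacking proteasome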
#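 system = Proteasome-associated human UCH37 deubiquitinase | amount = 0.15 nM proteasome as dispensed | medium = pH 7.4 Tris-HCl (50 mM) with ovalbumin, ATP-MgCl2, DTT | incubation = 30 min preincubation with enzyme, 25 min cleavage at room temperature | detection = AMC fluorescence 355/460 nm | read-out basis = percent inhibition | controls = no-proteasome and no-compound wells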
# SENP6 block = SENP6 protease inhibitors, primary screen, biochemical, luminescence, uHTS | AID 2599, 2010 | actives 1.8% (n = 330,000) | Sentrin-specific protease 6 (Homo sapiens), Q9GZR1 | inhibition, % at 10 µM | Recombinant SENP6 catalytic domain, aminoluciferin luminescence;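 active = inhibition above about 50% at the single tested dose, limit read from the data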;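 also: plate controls were DMSO wells with enzyme for no effect and DMSO wells lacking enzyme for full effect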
# SENP8 block-2 = human SENP8 protease inhibitors, primary screen, biochemical, fluorescence, Nedd8 protein substrate, uHTS; Sentrin-specific protease 8 (Homo sapiens), Q96LD8; recombinant SENP8; inhibition, % at 20 µM; actives 0.64% (n = 360,000); AID 602440, 2012; in the data active = inhibition mostly above about 40%, no sharp cut-off; inactive = mostly below about 27%
# SENP7 block = SENP7 protease inhibitors, primary screen, biochemical, luminescence, uHTS | recombinant SENP7, Z-RLRGG-aminoluciferin luminescence, 40 min | inhibition, % at 5 µM | actives 1.5% (n = 330,000);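 active = inhibition above about 50% at the single test dose, limit read from the data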;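 also: plate controls were DMSO with enzyme for no effect and no enzyme buffer wells for full effect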
# SENP1 inh = human SENP1 catalytic domain inhibitors, primary screen, biochemical, FRET, uHTS; Sentrin-specific protease 1 (Homo sapiens), Q9P0U3; recombinant SENP1 catalytic domain, CyPet-SUMO1-YPet FRET cleavage; inhibition, % at 10 µM; actives 0.21% (n = 360,000); AID 624204, 2012;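 active = inhibition at least 30% at 10 µM, raw YFP signal under a set limit, fluorescence ratio 0.5 to 1.5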;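 also: 0% = enzyme with DMSO and 100% = no enzyme wells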
# Target sequence (Q9P0U3 419-644 limits assumed): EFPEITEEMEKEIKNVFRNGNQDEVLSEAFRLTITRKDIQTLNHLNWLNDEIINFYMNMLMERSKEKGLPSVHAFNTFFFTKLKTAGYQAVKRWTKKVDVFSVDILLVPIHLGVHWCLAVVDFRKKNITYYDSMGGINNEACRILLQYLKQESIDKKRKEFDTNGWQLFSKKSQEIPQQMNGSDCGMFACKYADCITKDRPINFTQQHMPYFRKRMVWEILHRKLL
#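 Material: hSENP1 catalytic domain, recombinant; medium: Tris pH 8 with BME, BSA, NP40 and catalase; compound: single concentration of 10 µM compound, 0.5% DMSO final; technique: FRET read of cyan and yellow fluorescence; timing: 50 min enzyme reaction, room temperature, light-protected; reagent: SFCypet-SUMO1-SFYpet substrate at 25 nM; control set: no-enzyme low, enzyme-DMSO high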
# The depositor's hits bear a star; . = no result given; ! = a repeat was not active. An excerpt weighted towards active compounds, which were near 2.6% of everything screened.
SMILES,SENP8 block-1,UCH37 DUB inh,SENP6 block,SENP8 block-2,SENP7 block,SENP1 inh
Cc1nc(Cl)cc(NN=Cc2ccccc2)n1,.,3,.,.,.,.
C=CCn1c(O)c(N=NC(=S)Nc2cccc(C)c2)c2ccccc21,-3,8,10,42*,-3,3
COc1ccc(O[C@H]2C=C[C@@H](c3ccccc3)O[C@@H]2COC(=O)CCC(C)=NO[C@@H](C)c2cc(-c3c(C)cc(C)cc3C)no2)cc1,.,1,.,.,.,.
COc1ccc(C(=O)/C=C/Nc2ccc([N+](=O)[O-])cc2)cc1,-3,0,0,-68,0,-24
COc1cc(C=Nn2c(SC)nnc(C(C)(C)C)c2=O)ccc1O,.,35*,.,.,.,.
Cc1nc2ccccc2n1CC(=O)NN=Cc1cccs1,.,-1,.,.,.,.
Cc1nnc(NC(=O)c2cccc(S(=O)(=O)N3CCc4ccccc43)c2)s1,2,27*,-14,17,4,1
CN(C)c1ccc(N=Nc2ccccc2C(=O)OCC(=O)N2CCCC2)cc1,-14,11,-21,36,-8,5
Cc1ccc(CN2CCN(N=Cc3ccc(C(F)(F)F)cc3)CC2)cc1,.,3,.,.,.,.
CC(=O)N(C(C)=O)c1nc(-c2ccccc2)cn1N=Cc1ccccc1,.,5,.,.,.,.
Cc1ccccc1-c1nnc(-c2cccs2)o1,55*,-1,82*,-145,55*,3
Cc1cc(C)c(S(=O)(=O)/N=C2\C=C(Nc3ccc(C(=O)O)cc3)C(=O)c3ccccc32)c(C)c1,88*,.,89*,57*,42,-1
NC1(C#Cc2ccc3c(=O)c4ccccc4sc3c2)CCCCC1,36,-5,44,-231,12,-60
COc1cccc(N=Nc2ccc(O)c3ncccc23)c1,73*,.,77*,34,62*,3
COc1ccc(C=NNc2ccc(S(=O)(=O)Nc3ccccc3C(=O)O)cc2[N+](=O)[O-])c(OC)c1,12,31*,17,44*,0,5
COCCn1c(/C=C/c2ccccc2)nc2ccccc21,37,-189,-7,-480,65*,-1
COc1ccc(C(=O)NN=C(C)CC(=O)N2CCN(C=O)CC2)cc1,.,1,.,.,.,.
Nc1cccc(C2=Nc3cccc4cccc(c34)N2)c1,.,6,.,46*,.,-6
CC(C)(C)OC(=O)CNC(=O)c1[nH]cnc1C(=O)NCC(=O)OCc1ccccc1,-5,31*,-19,10,-11,2
Cc1cc(C)cc(C(=O)O/N=C(\N)c2ccc(Br)cc2)c1,-5,0,-4,8,0,3
N#C/C(=N\Nc1ccc(Cl)cc1)C(=O)c1ccccc1,8,.,40,46*,0,2
O=C(O)CCC(=NNc1ccc(S(=O)(=O)N2CCOCC2)cc1[N+](=O)[O-])c1cccs1,.,20*,.,.,.,.
Cc1ccc(O)c(N=NC2=C(O)CC(C)(C)CC2=O)c1,-3,16,-19,42*,-4,22
COc1ccc(OC)c(C=NNC(=O)C(=O)N2CCCCCC2)c1,.,-22,.,.,.,.
O=C(NCCCO)/C(=C/c1ccc(-c2cccc([N+](=O)[O-])c2)o1)NC(=O)c1ccccc1,3,22*,2,34,-2,-1
SMILES,SENP8 block-1,UCH37 DUB inh,SENP6 block,SENP8 block-2,SENP7 block,SENP1 inh
O=C1NC(=S)S/C1=C\c1cc2ccccc2nc1N1CCCCC1,25,8,28,8,0,76*
COc1ccc(N=Nc2nc3ccc(Br)cc3n2C)cc1,.,9,.,64*,.,57
COc1ccc(SCC(=O)Nc2ccccc2Cl)cc1,-4,0,-2,8,-7,1
CCn1ccc(C(=O)Nc2cccc(Cl)c2)n1,5,-2,-5,12,19,0
CCOC(=O)c1sc(NN=Cc2cc(Br)c(O)c(OC)c2)nc1C,.,-9,.,.,.,.
CCOc1ccc(N/C=C\C(=O)c2ccc3c(c2)OCO3)cc1,-6,-78,3,-175,-6,-22
NC(=O)c1cc2ccccc2oc1=NNC(=O)c1ccc(F)cc1,.,8,.,.,.,.
O=C(CC(Nc1ccc(Cl)cc1Cl)C(=O)O)c1ccccc1 (centres undefined),-2,3,-14,26,-5,3
COc1ccccc1/C=C/C=Nn1c(-c2ccc(Cl)cc2Cl)n[nH]c1=S,.,10,.,.,.,.
COc1ccc2c(c1OC)C(=O)OC2Nc1nc(-c2cc3cc(Br)ccc3oc2=O)cs1 (centres undefined),91*,-8,95*,-382,91*,-32
COc1cccc2c1C(=N)c1c(O)c3c(c(O)c1C2=O)CC(O)(C(C)=O)CC3OC1CC(N)C(O)C(C)O1 (centres undefined),.,.,.,38,.,12
O=C1/C(=C/c2ccc([N+](=O)[O-])cc2)C=C(c2ccccc2)N1c1ccc(O)cc1,-3,1,-3,24,-9,5
CCN(c1ccccc1)S(=O)(=O)c1ccc(Cl)c(NC(=O)COC(=O)c2cc(O)c3ccccc3c2O)c1,32,.,62*,.,12,.
Cc1ccccc1/C=C/c1cc[n+](C)cc1,3,-2,-2,-41,5,0
Cc1c(Cl)cccc1N/C(=N/S(=O)(=O)c1cccs1)c1ccccc1,3,2,5,3,3,2
CC1CCN(c2nc3ccc(C(=O)O)cc3s2)CC1,97*,-2,97*,21,96*,-1
N#Cc1ccsc1NC(=O)c1ccc(Cl)c([N+](=O)[O-])c1,94*,.,96*,21,91*,-1
O=C1C=C(O)c2cccc(O)c2C1=O,31,.,66*,45*,14,4
O=C(Nc1ccccc1)C1CCCCC1,1,3,9,11,-2,4
CC(CCC1=C(C)CCCC1(C)C)=NNC(N)=S,.,1,.,.,.,.
CCOc1ccc(C=NNS(=O)(=O)c2ccc(C)cc2)cc1OC,.,4,.,.,.,.
COc1cccc(CNc2ccc(N3CCCCC3)cc2)c1OC,-2,1,-1,-271,4,7
CCN1C(=O)/C(=C\N2CCCCCC2)SC1=S,-6,1,7,46*,3,-1
CC(CC(=O)Nc1ccc2c(c1)OCO2)=NNC(=O)c1ccccc1N,.,-151,.,.,.,.
O=C(O)c1ccc2c(c1)C(=O)/C(=C\c1ccco1)C2=O,0,13,8,17,6,31*
O=C1NCCCC1C(=O)N/N=C/c1cc([N+](=O)[O-])ccc1O (centres undefined),3,.,-15,45*,4,2

# Screening results: PubChem, several laboratories
